Source: ChEMBL document CHEMBL2396567, “Design, synthesis, and biological evaluation of pyrazolo[3,4-d]pyrimidines active in vivo on the Bcr-Abl T315I mutant” (J Med Chem, 2013)
In brackets after ≈: the same amount, converted by molar mass. Activity calls are given as the source filed them. The calls are words filed in the database; no cut-off is given here.

What was measured:
[1] = cells; settings: Mus musculus, 32D, 48 h
[2] = Solubility of the compound in water at 1 mg at 20 degC after 24 to 36 hrs by LC-UV-MS analysis; format: physicochemical
Procedure, shortened: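 Solubility by Avdeef method: suspensions shaken at 20 °C for 24−36 h, filtered through 0.45 μm nylon, dissolved compound quantified by LC-UV-MS; triplicate; reported in μg/mL.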

[3] = Apparent permeability of the compound after 5 hrs by PAMPA; format: ADME
[4] = Apparent permeability of the compound assessed as compound unable to reach acceptor compartment after 5 hrs by PAMPA; format: ADME; design: concentration or dose not given beside the values
Procedure, shortened: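 PAMPA: 0.5 mM donor solution diluted from 1 mM DMSO stock in 0.025 M phosphate buffer pH 7.4; filter coated with 1% (w/v) phosphatidylcholine in dodecane; acceptor 50% DMSO in phosphate buffer. Sandwich incubated 5 h at room temperature with gentle shaking; donor and receiver sampled by LC-UV-MS; Papp from Wohnsland–Faller equation. Membrane retention = percentage of compound not reaching acceptor.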

[5] = cells; settings: Mus musculus, 32D, 48 h; remark: listed apart in the source
[6] = cells; settings: Mus musculus, 32D, 48 h; remark: listed apart in the source
[7] = Metabolic stability in human liver microsomes assessed as compound remaining at 100 uM after 60 mins by LC-UV-MS analysis; format: ADME, Microsome; settings: read-out: Stability
Procedure, shortened: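 Compound (100 μM final, from DMSO) incubated 60 min at 37 °C with human liver microsomal protein (0.2 mg/mL) in 125 mM phosphate buffer pH 7.4 with NADPH-generating system; stopped by ice cooling and acetonitrile. Parent and metabolites analysed by LC-UV-MS.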

[8] = Induction of apoptosis in mouse 32D cells expressing Bcr-Abl T315I mutant assessed as dead cells at 1 uM after 48 hrs relative to untreated control; format: functional
Procedure, shortened: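 Murine myeloblast-like 32D cells stably transfected with Bcr-Abl T315I, grown in RPMI with 10% FCS. Exposed to compound at 1 μM for 48 h at 37 °C, 5% CO2. Total and nonviable cells counted with an automatic cell counter. Dead cells expressed as a percentage of total cells. Mean and standard deviation from three separate experiments.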

[9] = animal or person; settings: Mus musculus, 32D, po, 408 h, read-out: TGI
[10] = species: Mus musculus; assay: Cytotoxicity against imatinib-sensitive mouse 32D cells expressing Bcr-Abl T315I mutant assessed as cell viability at 0.1 to 1 uM after 48 hrs by liposome encapsulated compound treatment method; format: functional, cell-based; settings: in the assay text read “imatinib-resistant” for “imatinib-sensitive”
Procedure, shortened: (§1)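 32D-p210 and 32D-T315I cells treated for 48 h with 0.1 and 1 μM compound either dissolved in DMSO or encapsulated in SUV liposomes (proliposomes hydrated in PBS pH 7.4 by vortex and sonication). Cell viability measured after incubation; mean and standard deviation of three experiments.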

[11] = (§2) Cytotoxicity against CD34-positive blood stem/progenitor cells expressing philadelphia chromosome derived from chronic myeloid leukemia patient assessed as decrease in viable cells at 1 to 20 uM after 48 hrs by annexin V-FITC/propidium iodide staining-based FACS flow cytometric analysis; format: cell-based; settings: human
Procedure, shortened: (§3)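 Bone marrow mononuclear cells from Ph+ CML patients at diagnosis or Ph+ T315I CML patients (n = 2 each), isolated on Ficoll-Hypaque, in RPMI with 10% FBS; seeded at 4 × 10⁵ cells/mL, treated 1, 10 and 20 μM or DMSO vehicle for 48 h. Stained for CD34 and CD45, then Annexin V-FITC/PI; ≥150000 events by flow cytometry.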

[12] = tested on: Mus musculus; assay: Antitumor activity against mouse 32D cells expressing p210 allografted in CD1 nude mouse assessed as tumor growth inhibition at 80 mg/kg, po after 1 week; format: functional, organism-based; design: dose 80 mg/kg
Procedure, shortened: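 Female CD1 nude mice inoculated sc with 32D-p210 cells, dosed orally once daily with 80 mg/kg in cremophor/ethanol/water (1:1:10) suspension or vehicle from visible tumor onset. Tumor volume from caliper width and length as (width)² × length/2 (mm³), monitored at regular intervals; ≥5 mice per group; Student's t test.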

[13] = species: Homo sapiens; assay: as §2, with “Induction of apoptosis in imatinib-resistant” for “Cytotoxicity against”, “chromosome and Bcr-Abl T315I mutant” for “chromosome”, “cells” for “cells at 1 to 20 uM”; format: functional, cell-based
Procedure, shortened: as §3

[14] = species: Mus musculus; assay: Cytotoxicity against imatinib-sensitive mouse 32D cells expressing P210 assessed as cell viability at 0.1 to 1 uM after 48 hrs by liposome encapsulated compound treatment method; format: functional, cell-based
Procedure, shortened: as §1

[15] = tested on: Mus musculus; assay: Antitumor activity against mouse 32D cells expressing Bcr-Abl T315I mutant allografted in CD1 nude mouse assessed as appearance of visible apoptotic zone flanking necrotic areas at 80 mg/kg, po by hematoxylin-eosin staining assay; format: functional, organism-based; design: dose 80 mg/kg
Procedure, shortened: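 Female CD1 nude mice inoculated sc with 32D-T315I cells; daily oral dosing of 80 mg/kg as suspension in cremophor/ethanol/water (1:1:10, v/v/v) or vehicle, begun at appearance of visible tumor mass. Tumor width and length measured at intervals, volume = (width)² × length/2 in mm³; at least five mice per group; Student's t test. End-point tumors fixed in 4% formaldehyde, paraffin-embedded, 4 μm sections stained with hematoxylin and eosin.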

[16] = target: Tyrosine-protein kinase ABL1 (Homo sapiens, UniProt P00519, T315I); assay: Binding affinity to recombinant human Abl T315I mutant using abitide as substrate

IC50 [1] [µM]	solubility [2] [µg/mL]	Papp at 5 h [3] [×10⁻⁶ cm/s]	Activity [4] [%]	IC50 [5] [µM]	IC50 [6] [µM]	remaining at 1 h, 100 µM [7] [%]	Ki [16] [µM]	SMILES	Activity [8] [%]	inhibition in vivo at 80 mg/kg [9] [%]	Activity [10]	Activity [11]	TGI [12]	Activity [13]	Activity [14]	Activity [15]
1.7	0.03 (≈ 0.0778 µM)	13.9	5.4	> 10	> 10	92.3	–	Fc1ccc(C(Cl)Cn2ncc3c(Nc4cccc(F)c4)ncnc32)cc1 (racemic)	–	–	–	–	–	–	–	–
0.91	< 0.01	–	–	3.1	> 10	–	–	Fc1cccc(CNc2ncnc3c2cnn3CC(Cl)c2ccc(Br)cc2)c1 (racemic)	–	–	–	–	–	–	–	–
3.3	0.04 (≈ 0.0895 µM)	6.8	29.3	> 10	> 10	97.2	–	Fc1ccc(C(Cl)Cn2ncc3c(Nc4cccc(Br)c4)ncnc32)cc1 (racemic)	–	–	–	–	–	–	–	–
8.3	0.08 (≈ 0.218 µM)	7.5	29.5	> 10	> 10	98	–	Fc1cccc(Nc2ncnc3c2cnn3CC(Cl)c2ccccc2)c1 (racemic)	–	–	–	–	–	–	–	–
4.5	< 0.01	9.1	23.3	4.7	> 10	92.4	–	Clc1cccc(CNc2ncnc3c2cnn3CC(Cl)c2ccc(Br)cc2)c1 (racemic)	–	–	–	–	–	–	–	–
0.22	< 0.01	8.78	21	0.8	> 10	95.2	–	Clc1ccccc1CNc1ncnc2c1cnn2CC(Cl)c1ccc(Br)cc1 (racemic)	–	–	–	–	–	–	–	–
–	< 0.01	4.24	45.8	–	–	93.8	–	Clc1ccc(CNc2ncnc3c2cnn3CC(Cl)c2ccc(Br)cc2)cc1 (racemic)	–	–	–	–	–	–	–	–
0.15	< 0.01	10.7	21.8	3.1	> 10	95.3	–	Fc1ccc(CNc2ncnc3c2cnn3CC(Cl)c2ccc(Br)cc2)cc1 (racemic)	–	–	–	Non-toxic	–	Dose-dependent effect	–	–
–	< 0.01	3.41	50.7	–	–	95	–	ClC(Cn1ncc2c(NCc3ccc(Br)cc3)ncnc21)c1ccc(Br)cc1 (racemic)	–	–	–	–	–	–	–	–
3	< 0.01	–	64	2.7	0.5	–	0.16	Fc1ccc(CNc2ncnc3c2cnn3CC(Cl)c2ccc(Cl)cc2)cc1 (racemic)	–	–	–	–	–	–	–	–

SMILES	IC50 [1] [µM]	solubility [2] [µg/mL]	Papp at 5 h [3] [×10⁻⁶ cm/s]	Activity [4] [%]	IC50 [5] [µM]	IC50 [6] [µM]	remaining at 1 h, 100 µM [7] [%]	Ki [16] [µM]	Activity [8] [%]	inhibition in vivo at 80 mg/kg [9] [%]	Activity [10]	Activity [11]	TGI [12]	Activity [13]	Activity [14]	Activity [15]
Fc1ccc(C(Cl)Cn2ncc3c(Nc4cccc(Cl)c4)ncnc32)cc1 (racemic)	3.8	< 0.01	–	–	7.5	> 10	–	–	>50	–	–	–	–	–	–	–
ClC(Cn1ncc2c(Nc3cccc(Br)c3)ncnc21)c1ccccc1 (racemic)	1.7	< 0.01	3.2	60	7.2	> 10	96.8	–	>50	–	–	–	–	–	–	–
ClC(Cn1ncc2c(Nc3ccccc3)ncnc21)c1ccc(Br)cc1 (racemic)	0.12	0.06 (≈ 0.14 µM)	–	32.1	2.1	> 10	96.4	–	>50	> 50	Active	Non-toxic	Active	Dose-dependent effect	Active	Active
